The source of these data is ChEMBL document CHEMBL1121584, “Soft drugs. 3. A new class of anticholinergic agents” (J Med Chem, 1980).

The species entered for series [1] is Felis catus. Kind of series: acetylcholine antagonist effect of compound on cat blood pressure at concentration 5.7*10e-7 in 4 min. The class given is functional. In short, it runs like this:
(§1)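 Adult cats under ip α-chloralose (80 mg/kg) plus pentobarbitone (6 mg/kg), bilaterally vagotomized and artificially respired. Carotid blood pressure was recorded. An iv acetylcholine dose giving 70–80% of maximal vasodepressor response was used. After iv test drug, acetylcholine responses were checked at 1 min and then every 2–3 min and expressed as % of control. Doses were given in mol/kg, escalating after recovery.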

For series [2], the species on record is Felis catus. Kind of series: acetylcholine antagonist effect of compound on cat blood pressure at concentration 5.7*10e-8 in 4 min. The class given is functional. The method, boiled down:
(§2)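 Adult cats anesthetized ip with α-chloralose (80 mg/kg) plus sodium pentobarbitone (6 mg/kg), bilaterally vagotomized, artificially respired. Carotid arterial pressure recorded. Drugs given iv via brachial vein. Acetylcholine dose giving 70-80% of maximal vasodepressor response used throughout. Test drug injected, acetylcholine response checked 1 min later, then every ~2-3 min. Value is % of control vasodepressor response to acetylcholine.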

Series [3] is filed under the species Felis catus. Kind of series: acetylcholine antagonist effect of compound on cat blood pressure at concentration 5.7*10e-8 in 9 min. The class given is functional. The method, boiled down:
as §2

The species named for series [4] is Felis catus. Kind of series: acetylcholine antagonist effect of compound on cat blood pressure at concentration 5.7*10e-8 in 5 min. It counts as functional. The method, boiled down:
as §2

The species entered for series [5] is Felis catus. Kind of series: acetylcholine antagonist effect of compound on cat blood pressure at concentration 5.7*10e-7 in 17 min. It counts as functional. In short, it runs like this: as §1
For series [6], the species on record is Felis catus. Kind of series: acetylcholine antagonist effect of compound on cat blood pressure at concentration 5.7*10e-7 in 21 min. It counts as functional. In short, it runs like this:
as §1

For series [7], the species on record is Felis catus. Kind of series: acetylcholine antagonist effect of compound on cat blood pressure at concentration 5.7*10e-7 in 1 min. It counts as functional. In short, it runs like this:
as §1

The species entered for series [8] is Felis catus. Kind of series: acetylcholine antagonist effect of compound on cat blood pressure at concentration 5.7*10e-7 in 13 min. The class given is functional. In short, it runs like this:
as §1

The species entered for series [9] is Felis catus. Kind of series: acetylcholine antagonist effect of compound on cat blood pressure at concentration 5.7*10e-8 in 3 min. It counts as functional. The method, boiled down:
as §1

For series [10], the species on record is Felis catus. Kind of series: acetylcholine antagonist effect of compound on cat blood pressure at concentration 5.7*10e-7 in 6 min. It counts as functional. The method, boiled down: as §1
For series [11], the species on record is Felis catus. Kind of series: acetylcholine antagonist effect of compound on cat blood pressure at concentration 5.7*10e-7 in 10 min. The class given is functional. The method, boiled down:
as §1

For series [12], the species on record is Felis catus. Kind of series: acetylcholine antagonist effect of compound on cat blood pressure at concentration 5.7*10e-7 in 29 min. The class given is functional. In short, it runs like this:
as §1

Series [13] concerns Felis catus. Kind of series: acetylcholine antagonist effect of compound on cat blood pressure at concentration 5.7*10e-8 mol/kg in 1 min. It counts as functional. The method, boiled down: as §1
The species entered for series [14] is Felis catus. Kind of series: acetylcholine antagonist effect of compound on cat blood pressure at concentration 5.7*10e-7 in 25 min. The class given is functional. The method, boiled down:
as §1

The species entered for series [15] is Felis catus. Kind of series: acetylcholine antagonist effect of compound on cat blood pressure at concentration 5.7*10e-7 in 22 min. It counts as functional. The method, boiled down: as §1
For series [16], the species on record is Felis catus. Kind of series: acetylcholine antagonist effect of compound on cat blood pressure at concentration 5.7*10e-7 in 31 min. It counts as functional. In short, it runs like this:
as §1

The species named for series [17] is Felis catus. Kind of series: acetylcholine antagonist effect of compound on cat blood pressure at concentration 5.7*10e-7 in 3 min. The class given is functional. The method, boiled down:
as §1

Series [18] is filed under the species Felis catus. Kind of series: acetylcholine antagonist effect of compound on cat blood pressure at concentration 5.7*10e-7 in 12 min. The class given is functional. In short, it runs like this:
as §1

The species entered for series [19] is Felis catus. Kind of series: acetylcholine antagonist effect of compound on cat blood pressure at concentration 5.7*10e-7 in 27 min. The class given is functional. The method, boiled down: as §1
Series [20] is filed under the species Felis catus. Kind of series: acetylcholine antagonist effect of compound on cat blood pressure at concentration 5.7*10e-7 in 15 min. It counts as functional. The method, boiled down: as §1
For series [21], the species on record is Felis catus. Kind of series: acetylcholine antagonist effect of compound on cat blood pressure at concentration 5.7*10e-8 in 7 min. It counts as functional. The method, boiled down: as §2
The species named for series [22] is Felis catus. Kind of series: acetylcholine antagonist effect of compound on cat blood pressure at concentration 5.7*10e-7 in 18 min. The class given is functional. The method, boiled down:
as §1

The species named for series [23] is Felis catus. Kind of series: acetylcholine antagonist effect of compound on cat blood pressure at concentration 5.7*10e-7 in 37 min. The class given is functional. The method, boiled down:
as §1

Series [24] in a line: The hydrolytic kinetics expressed as Kobs was measured at 7.4 pH at 37 degree C. The class given is ADME. As to conditions: pH 7.4. The method, boiled down:
(§3)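 Chemical hydrolysis in 0.5 M potassium phosphate, pH 7.4, 37 °C. Rate was followed by appearance of the acid product or loss of the quaternary salt. Where salt contained amine hydrochloride, initial concentration was taken from final acid after complete hydrolysis. Half-life was estimated from both where resolved.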

The species entered for a further series is Cavia porcellus. Kind of series: Anticholinergic activity was measured by the guinea pig ileum test. The class given is functional. The conditions noted are these: read-out: pA2 (converted). The method, boiled down: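 Guinea pig whole ileum strips in McEwan's solution, gassed with O2/CO2 95:5, 37 °C organ bath, 1 g tension. Cumulative acetylcholine concentration-response curves were run to constancy, then repeated after 15–20 min equilibration with increasing antagonist concentrations. Mean curves gave dose ratios, from which competitive antagonism and pA2 were derived.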

Series [25] is described as follows: Half life period was measured at 7.4 pH from d[acid]/dt. It counts as ADME. As to conditions: pH 7.4. In short, it runs like this:
as §3

Turning to `C[N+]1(COC(=O)C(c2ccccc2)C2CCCC2)CCOCC1.[Cl-]` (configuration not stated), the Response in the series filed under Felis catus [1] was determined as 0%; in the series listed under Felis catus [2] it was 82%; in the series listed under Felis catus [3], 100%; in the series listed under Felis catus [4], 90%; in the series listed under Felis catus [5], 59%; in the series listed under Felis catus [6], 73%. Moreover, the Response in the series listed under Felis catus [7] came to 0%; in the series listed under Felis catus [8], 50%; in the series filed under Felis catus [9], 45%; in the series listed under Felis catus [10], 0%; in the series listed under Felis catus [11], 23%; in the series listed under Felis catus [12] it was 100%. Further, the Response with Felis catus [13] came to 0%; in the series filed under Felis catus [14], 82%.
Usually half-life stands for the time in which the quantity being followed falls by half. A low value points to rapid decline. Regarding `CC[N+](CC)(CC)COC(=O)C(c1ccccc1)C1CCCC1.[Cl-]` (configuration not stated), the Response was 65% in the series filed under Felis catus [15]; 95% in the series filed under Felis catus [16]; 100% in the series listed under Felis catus [3]; 0% in the series filed under Felis catus [17]; 18% in the series listed under Felis catus [18]; 73% in the series filed under Felis catus [19]. Moreover, the Response in the series filed under Felis catus [20] is reported as 36%; in the series filed under Felis catus [21], 82%; in the series filed under Felis catus [22], 55%; in the series filed under Felis catus [23] it was 100%; in the series filed under Felis catus [4], 55%; in the series listed under Felis catus [7], 0%. Moreover, the Response in the series filed under Felis catus [9] was found to be 18%; in the series listed under Felis catus [10], 0%; in the series with Felis catus [13], 0%. The K obs in [24] worked out at 0.000361 min⁻¹. Besides, the Kb in the series listed under Cavia porcellus is 7.94 nM. In [25], this compound had a half-life of 32 h.
